Measurements taken from ChEMBL document CHEMBL4266061, “Discovery of 4-Azaindole Inhibitors of TGFβRI as Immuno-oncology Agents” (ACS Med Chem Lett, 2018).

Tests used:
[1] = Cmax in Balb/C mouse at 50 mg/kg, po bid; assay type: ADME, organism-based; parameters: dose 50 mg/kg, route oral; conditions: in vivo
How it was run: (§1)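 Compound given orally to mice. Plasma levels were followed over time, and Cmax, Tmax and AUC0–24 were taken from the plasma concentration–time profile.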

[2] = Fraction unbound in human plasma; assay type: ADME, cell-free
[3] = Fraction unbound in mouse plasma; assay type: ADME, cell-free
[4] = AUC (0 to 24 hrs) in Balb/C mouse at 50 mg/kg, po bid; assay type: ADME, organism-based; parameters: time < 24 hr, dose 50 mg/kg, route oral; conditions: in vivo; how it was run: as §1
[5] = Metabolic stability in mouse liver microsomes assessed as parent compound remaining; assay type: ADME, microsome
[6] = Fraction unbound in rat plasma; assay type: ADME, cell-free
[7] = Metabolic stability in human liver microsomes assessed as parent compound remaining; assay type: ADME, microsome
[8] = Tmax in Balb/C mouse at 50 mg/kg, po bid; assay type: ADME, organism-based; conditions: in vivo; how it was run: as §1
[9] = Metabolic stability in rat liver microsomes assessed as parent compound remaining; assay type: ADME, microsome
[10] = AUC (0 to 24 hrs) in Balb/C mouse at 10 mg/kg, po qd; assay type: ADME, organism-based; parameters: time < 24 hr, dose 10 mg/kg, route oral; conditions: in vivo; how it was run: as §1
[11] = Tmax in Balb/C mouse at 10 mg/kg, po qd; assay type: ADME, organism-based; conditions: in vivo; how it was run: as §1
[12] = Cmax in Balb/C mouse at 10 mg/kg, po qd; assay type: ADME, organism-based; parameters: dose 10 mg/kg, route oral; conditions: in vivo; how it was run: as §1
Mus musculus = test: Toxicity in C57/BL6 mouse xenografted with mouse MC38 cells assessed as body weight loss at 25 to 50 mg/kg, po qd for 28 days measured twice weekly; assay type: organism-based; conditions: in vivo, 672 h
How it was run: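 Nine C57/BL6 mice per group were injected subcutaneously with 1 × 10^6 MC38 cells. Tumors were measured on day 6, then mice were randomized. Compound was given orally every day for 28 days, alone or with anti-PD-1 antibody (IP every 4 days, three doses). Tumor volumes were measured twice weekly, and body weight loss (>5%) was monitored.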

Cmax [1]	fraction unbound [2]	fraction unbound [3]	AUC at 24 h [4]	Stability [5]	fraction unbound [6]	Stability [7]	Tmax [8]	Stability [9]	AUC at 24 h [10]	Tmax [11]	Cmax [12]	Structure (SMILES)	Activity (Mus musculus)
7.4 µM	0.09	0.05	14.1 µM·h	66%	0.18	60%	1 h	85%	–	–	–	CC(=O)Nc1cc(-c2[nH]c3cccnc3c2-c2cccc(C(F)F)n2)ccn1	–
–	0.24	0.12	–	74%	0.25	96%	–	89%	19.5 µM·h	1 h	5.3 µM	[2H]C([2H])([2H])Oc1ccc(-c2c(-c3ccnc(NC(C)=O)c3)[nH]c3cccnc23)nc1	< 5%
